Assay outcomes: PubChem, several laboratories
Hits are enriched below; roughly 6.7% of the tested compounds scored in any of these assays.
CSC inhib – cancer stem cell inhibition; cancer stem cell-like cells viability, luminescence; inhibition, % at 7.5 µM; hit rate 1.1% among 300,000; in the data active means inhibition above about 75%; tested in HMLE shEcad cells
CHOP inhibitor – CHOP inhibition in unfolded protein response | CHO-K1 CHOP-promoter luciferase, tunicamycin-induced, 15-18 h | inhibition, % at 10 µM | hit rate 3.8% among 220,000 | AID 2732;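 active means compounds that reduced the stress-induced luciferase reporter signal by more than about 70% of percent inhibition, limit read from the data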;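 further: 0% = tunicamycin plus vehicle and 100% = wells without tunicamycin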
GRIN3A LBD mod – NR3A (human) ligand-binding domain modulation; NR3A LBD differential scanning fluorimetry, Tm shift; 0% = protein alone, 100% = glycine-bound protein; Tm shift relative to glycine control, % at 25 µM; hit rate 2.5% among 340,000; AID 1259313;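 active means melting temperature shift of at least 10% of the positive control shift, at one fixed dose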
PREPL inh – inhibits the human prolyl oligopeptidase-like enzyme; Q4J6C6; recombinant PREPL, fluorescence polarization activity-based probe; inhibition, % at 5.96 µM; hit rate 0.68% among 320,000; AID 2751; in the data active means inhibition above about 43%;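 further: 0% = enzyme with DMSO and 100% = wells lacking enzyme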
Target sequence (Q4J6C6 whole entry, looked up): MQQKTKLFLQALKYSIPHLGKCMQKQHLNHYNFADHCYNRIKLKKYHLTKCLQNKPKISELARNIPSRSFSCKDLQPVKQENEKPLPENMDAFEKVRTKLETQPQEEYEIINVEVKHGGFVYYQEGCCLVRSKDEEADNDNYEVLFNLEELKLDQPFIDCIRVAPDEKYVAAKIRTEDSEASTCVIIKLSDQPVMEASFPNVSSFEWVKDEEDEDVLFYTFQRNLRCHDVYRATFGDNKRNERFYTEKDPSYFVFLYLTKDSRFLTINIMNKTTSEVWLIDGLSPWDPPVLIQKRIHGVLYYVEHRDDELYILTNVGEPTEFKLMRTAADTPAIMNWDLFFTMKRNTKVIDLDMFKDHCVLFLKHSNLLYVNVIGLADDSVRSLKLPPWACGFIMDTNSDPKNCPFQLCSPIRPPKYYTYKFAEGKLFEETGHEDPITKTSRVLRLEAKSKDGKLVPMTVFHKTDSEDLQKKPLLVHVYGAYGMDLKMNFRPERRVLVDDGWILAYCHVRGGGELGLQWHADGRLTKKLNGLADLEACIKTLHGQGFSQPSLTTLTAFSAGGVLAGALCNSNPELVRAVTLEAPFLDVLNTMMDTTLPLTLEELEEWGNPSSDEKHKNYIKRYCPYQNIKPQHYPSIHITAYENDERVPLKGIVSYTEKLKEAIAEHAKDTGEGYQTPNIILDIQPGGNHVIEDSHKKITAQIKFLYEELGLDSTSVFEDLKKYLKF
T cruzi repl – T. cruzi replication inhibition | AID 1885 | hit rate 1.4% among 300,000 | inhibition, % (test concentration not listed) | T. cruzi beta-gal in NIH3T3, luminescence, 90 h;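 active means mean inhibition across valid replicates above about 55%, limit read from the data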;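 further: signal also drops with host cell toxicity which is not excluded here; 0% = plate median of DMSO wells and 100% = zero luminescence signal; higher percent means less beta-gal luminescence so fewer parasites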
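assay system = mouse NIH/3T3 fibroblasts infected with β-gal-expressing T. cruzi Tulahuen C4 | input = 5,000 NIH/3T3 host cells per well | buffer or medium = DMEM plus 2% FBS | timing = 3 h host attachment, then at least 90 h co-culture | measured by = GalScreen luminescence, 60 min | evaluation = luminescence reflecting intracellular parasite burden, expressed as percent inhibition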
Beta cell apopt – beta cell apoptosis inhibition. AID 435005. INS-1E cytokine-induced death, ATP luminescence, 48 h; percent of positive-control rescue, neutral wells zero. protection from apoptosis, % (concentration not given with the values). hit rate 0.8% among 300,000;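 active means Every replicate reaches about 75%, or at least half do and their mean reaches it too, limit read from the data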;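 further: 0% = cytokine-treated negative control wells and 100% = positive control rescue; higher means more ATP so stronger rescue from cytokine killing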
* marks the source's active call; other numbers are inactive results; / = not tested or not shown.

SMILES	CSC inhib	CHOP inhibitor	GRIN3A LBD mod	PREPL inh	T cruzi repl	Beta cell apopt
O=S1(=O)c2ccccc2OC(COCc2ccccc2)CN1Cc1ccccc1 (centres undefined)	/	/	18.1*	/	/	/
Cc1ccc(NC(=O)c2nc[nH]c2C(=O)N2CCN(c3ccccc3)CC2)cc1	15.9	34.4	-5.7	13.8	-6.6	-6.3
COc1ccc2nc(NC(=O)CSc3nnc4n3C(C)(C)Cc3ccccc3-4)sc2c1	1.2	-10.4	10.1*	-3.9	4.2	-1.0
Cc1cc(C)n(C(=O)Cn2nc(C)c(Br)c2C)n1	-9.5	/	0.1	-3.9	-10.8	-5.8
Cc1ccc(NC2Sc3ccccc3NC2=O)cc1Cl (centres undefined)	26.7	6.2	5.4	17.9	-3.9	7.0
CC(=O)NC(CC(C)C)C(=O)NC(Cc1ccccc1)C(=O)CCl (centres undefined)	/	/	16.8*	/	/	/
O=C(C[n+]1cccc(O)c1)NCc1ccc(Cl)cc1	-10.1	/	-1.0	4.5	-6.6	0.4
CC(C)NC(=O)c1ccc(COc2ccc(C(C)(C)C)cc2)o1	/	/	16.1*	8.0	6.9	/
CCc1ccc(NC(=O)CCc2nnc3ccc(N4CCC5(CC4)OCCO5)nn23)cc1	3.6	/	10.8*	12.4	-4.4	0.7
CSc1ncc(Cl)c(C(=O)Nc2ccc(S(=O)(=O)Nc3nccc(C)n3)cc2)n1	-2.9	/	12.6*	5.1	2.6	-8.8
O=C(C1Cc2ccccc2CN1C(=O)c1ccccc1)N1CCN(c2ccccc2)CC1 (centres undefined)	-6.0	-9.1	-3.4	-10.8	1.3	5.1
CC(=O)c1c(C)nn(C(=O)c2cccs2)c1C	-5.7	6.1	-4.8	-7.2	-8.3	1.9
Cc1[nH]c2ccccc2c(=O)c1CN1CCCCC1	-17.8	19.4	-2.1	13.1	-4.6	2.4
O=C(N/N=C/c1ccc(-c2ccccc2Cl)o1)c1ccccc1	63.2	-21.4	-1.5	13.2	75.0*	5.1
O=C(Nc1ccn(CCCNCc2ccc3c(c2)OCO3)c(=O)n1)OCc1ccccc1	/	/	-0.2	/	/	/
C=CC[n+]1c(-c2ccc(C)cc2)csc1Nc1ccc(NC(C)=O)cc1	/	84.9*	0.0	/	2.0	/
COc1c(F)c(F)c(C(=O)Nc2ccc(NC(=O)c3ccco3)cc2)c(F)c1F	12.4	80.1*	5.9	-5.7	-10.2	-0.1
Cc1c(C(=O)NCCSCc2ccc(Cl)cc2Cl)cccc1[N+](=O)[O-]	-4.3	72.1*	-5.4	20.0	-2.6	11.0
CCCCC[C@@H](/C=C/C1C(=O)C=C[C@H]1C/C=C\CCCC(=O)O)OC(C)=O (some centres undefined)	/	/	-0.5	/	/	/
O=C(O)c1cccc(S(=O)(=O)Nc2ccc3c(c2)CCC3)c1	/	/	0.3	/	-5.2	/
Cc1ccccc1-c1nnc(SCC(=O)N2CCCC2)o1	-3.7	/	-1.8	14.4	/	-8.0
Cc1ccc(C)c(S(=O)(=O)/N=C2\C=C(NS(=O)(=O)c3ccccc3)C(=O)c3ccccc32)c1	/	/	-3.0	-6.7	-9.0	1.0
COc1ccccc1C/C(N)=N/OC(=O)c1ccco1	1.2	-9.7	-1.6	10.4	4.0	-2.3
COc1cc(-c2cc(C(=O)Nc3ccc(S(N)(=O)=O)cc3)c3ccccc3n2)cc(OC)c1OC	4.2	/	0.6	6.7	-4.5	3.9
CCN1C(=O)C(O)(CC(=O)/C=C/C=C/c2ccccc2)c2ccccc21 (centres undefined)	17.1	-15.4	2.5	-10.7	2.1	-6.2
SMILES	CSC inhib	CHOP inhibitor	GRIN3A LBD mod	PREPL inh	T cruzi repl	Beta cell apopt
CCCC(=O)NC(c1ccc(OC)c(OC)c1)c1c(O)ccc2ccccc12 (centres undefined)	-17.8	25.8	1.3	2.5	-1.8	1.4
CC(C)n1nc(C(=O)OCC(=O)c2c[nH]c3ccccc23)c2ccccc2c1=O	-2.2	80.5*	7.4	13.6	9.5	-2.6
CNC(=S)N(Cc1cccs1)Cc1cc2cc(OC)ccc2[nH]c1=O	-1.9	2.5	1.0	-6.2	15.5	-1.1
O=C(CN(c1ccc(Cl)cc1)S(=O)(=O)c1ccccc1)N1CCN(c2ccccc2)CC1	2.9	73.2*	-3.2	-47.4	21.0	-1.2
COc1ccc(-c2nc(NC(=O)C3CCN(c4nc5ccccc5o4)CC3)sc2C)cc1	49.4	78.1*	-4.2	11.0	45.8	23.5
CCOC(=O)C1CCN(C(=O)COC(=O)/C=C/c2ccccc2)CC1	9.5	/	2.2	2.9	/	-3.0
COc1cc(/C=C2\SC(=Nc3ccccc3)NC2=O)cc(Cl)c1O	27.3	/	12.5*	-11.7	11.8	/
CN(C)c1ccc(C(=O)N/N=C/c2cc(Br)cc(Br)c2O)cc1	66.9	90.6*	7.2	2.9	47.8	30.6
Cc1ccc(NS(=O)(=O)c2ccc(NC(=O)c3ccc(Br)o3)cc2)c(C)c1	/	67.8	10.7*	-23.2	27.7	11.5
CCc1cccc(NC(=O)CCCn2c(=O)[nH]c3ccsc3c2=O)c1	-5.2	/	-2.0	-2.1	6.4	-1.5
COc1ccc(/C=N\NS(=O)(=O)c2ccc(Br)cc2)cc1COc1ccccc1[N+](=O)[O-]	34.6	-7.1	25.0*	-9.0	37.9	/
O=C(NC(=S)Nc1cc(C(F)(F)F)ccc1Cl)c1ccccc1	-6.7	88.8*	-5.7	-5.8	5.4	3.2
N=c1n(Cc2ccc(Cl)cc2)c2ccccc2n1CC(O)COc1ccccc1 (centres undefined)	3.3	83.2*	-2.3	-79.3	37.5	8.3
O=C(Nc1ccc(NC(=S)NC(=O)c2cccs2)cc1)c1ccccc1	5.8	48.6	26.0*	11.4	2.7	0.5
O=C(CN1C(=O)COc2ccccc21)N(Cc1cccnc1)Cc1cccc(F)c1	-7.5	4.5	1.5	-1.4	71.0*	4.5
COc1cccc2c1C(=O)O/C2=C/c1ccc2c(c1)OCO2	-6.9	85.1*	/	-1.8	1.3	11.5
CC(C)Cc1ccc(CN2CCCC(NC(=O)CCn3cnnn3)C2)cc1 (centres undefined)	-6.0	/	-1.6	-5.5	56.0*	/
CC(C)C[C@@H](CNCC(=O)[C@H](Cc1ccccc1)NC(=O)c1[nH]cnc1C(=O)N[C@H](CN)CC(C)C)NC(=O)c1nc[nH]c1C(=O)N[C@@H](CC(=O)O)C(=O)O	/	/	0.2	/	/	/
C/C(=N\NC(=S)Nc1cccc(C)c1)c1ccco1	-1.6	-92.9	-0.2	7.6	76.9*	3.3
CCN(CC)c1ccc2cc(-c3nnc(-c4ccccc4)o3)c(=O)oc2c1	-0.7	-12.8	31.6*	21.5	-19.9	40.8
O=C(COC(=O)/C=C/c1ccccc1)NC1CCCCC1	-21.6	/	1.4	20.2	/	1.5
Fc1ccccc1C1c2[nH]c3ccccc3c2CCN1Cc1cccn1-c1ncccn1 (centres undefined)	5.5	7.2	-3.8	5.1	77.4*	1.1
CC1=C(C(=O)OCc2ccccc2)C(c2ccccc2[N+](=O)[O-])NC(=O)N1C (centres undefined)	-6.2	/	-1.8	-0.8	-20.2	/
COCC(=O)NC1CCN(CC(=O)Nc2ccc(OC)cc2[N+](=O)[O-])CC1	-10.5	-43.6	-1.7	1.7	-3.5	-7.1
CCCCCCN1Cc2ccccc2C1	15.0	-10.4	-1.4	-4.8	-13.9	-2.3
